The structures appear in SMILES notation. pIC50: −log10 of the molar value. Activity calls are given as the source filed them. The rule behind the calls is not given here.

For data set [1], the target named is Dipeptidyl peptidase 4 (Homo sapiens, UniProt P27487).
The target in data set [2] is Dipeptidyl peptidase 2 (Homo sapiens, UniProt Q9UHL4). As to the kind of experiment: Inhibition of DPP2.
A short description of data set [3]: Inhibition of FAP. In short, it runs like this:
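Enzyme inhibition IC50 is reported as the mean of at least three experiments, with standard deviations of ±40%.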

Data set [4] deals with Mus musculus. As to the kind of experiment: Reduction in glucose excursion in C57BL/6 mouse at 3 mg/kg, po measured up to 120 mins by oral glucose tolerance test. It is filed as functional, organism-based. More on the design: dose 3 mg/kg. In short, it runs like this: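 C57BL/6j mice (n = 6) received the compound orally at 3 mpk, with water as the control, 30 min before a glucose load of 3 g/kg.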

Data set [5] has as its system Rattus norvegicus. As to the kind of experiment: Inhibition of plasma DPP4 in Wistar rat at 3 mg/kg, po measured 30 mins to 4 hrs. The settings on record: read-out: INH.
Data set [6] has as its system Rattus norvegicus. Briefly: Inhibition of plasma DPP4 in Wistar rat at 3 mg/kg, po measured after 8 hrs. The settings on record: read-out: INH.
The nature of data set [7]: Stability to the compound assessed as half life in phosphate buffer at pH 7.4. It is filed as physicochemical.
Data set [8] deals with Dipeptidyl peptidase 8 (Homo sapiens, UniProt Q6V1X1). As to the kind of experiment: Inhibition of DPP8.
Dipeptidyl peptidase 8, sequence (Q6V1X1 whole entry): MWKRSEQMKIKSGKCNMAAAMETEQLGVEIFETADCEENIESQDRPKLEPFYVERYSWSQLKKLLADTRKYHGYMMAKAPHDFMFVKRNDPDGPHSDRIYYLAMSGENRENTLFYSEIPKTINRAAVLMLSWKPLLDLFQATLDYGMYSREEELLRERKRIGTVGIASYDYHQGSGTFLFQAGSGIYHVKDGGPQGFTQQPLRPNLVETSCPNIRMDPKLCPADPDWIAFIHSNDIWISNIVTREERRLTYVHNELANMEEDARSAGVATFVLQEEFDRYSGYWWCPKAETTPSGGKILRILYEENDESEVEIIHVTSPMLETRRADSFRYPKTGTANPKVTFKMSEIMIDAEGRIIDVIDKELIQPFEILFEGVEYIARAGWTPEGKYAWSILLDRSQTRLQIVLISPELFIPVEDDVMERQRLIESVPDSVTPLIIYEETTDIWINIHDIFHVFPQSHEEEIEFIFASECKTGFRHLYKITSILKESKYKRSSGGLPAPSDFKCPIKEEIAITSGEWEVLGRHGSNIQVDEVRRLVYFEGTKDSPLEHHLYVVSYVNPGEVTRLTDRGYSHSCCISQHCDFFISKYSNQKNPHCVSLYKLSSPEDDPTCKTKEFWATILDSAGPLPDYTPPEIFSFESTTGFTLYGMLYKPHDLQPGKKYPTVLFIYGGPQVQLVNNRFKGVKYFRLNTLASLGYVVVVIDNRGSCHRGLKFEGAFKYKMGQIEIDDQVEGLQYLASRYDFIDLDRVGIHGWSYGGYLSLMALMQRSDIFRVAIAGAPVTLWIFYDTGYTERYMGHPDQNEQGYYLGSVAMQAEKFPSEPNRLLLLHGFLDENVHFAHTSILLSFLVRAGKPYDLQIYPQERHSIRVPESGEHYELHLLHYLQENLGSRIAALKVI

Dipeptidyl peptidase 4, sequence (P27487 whole entry): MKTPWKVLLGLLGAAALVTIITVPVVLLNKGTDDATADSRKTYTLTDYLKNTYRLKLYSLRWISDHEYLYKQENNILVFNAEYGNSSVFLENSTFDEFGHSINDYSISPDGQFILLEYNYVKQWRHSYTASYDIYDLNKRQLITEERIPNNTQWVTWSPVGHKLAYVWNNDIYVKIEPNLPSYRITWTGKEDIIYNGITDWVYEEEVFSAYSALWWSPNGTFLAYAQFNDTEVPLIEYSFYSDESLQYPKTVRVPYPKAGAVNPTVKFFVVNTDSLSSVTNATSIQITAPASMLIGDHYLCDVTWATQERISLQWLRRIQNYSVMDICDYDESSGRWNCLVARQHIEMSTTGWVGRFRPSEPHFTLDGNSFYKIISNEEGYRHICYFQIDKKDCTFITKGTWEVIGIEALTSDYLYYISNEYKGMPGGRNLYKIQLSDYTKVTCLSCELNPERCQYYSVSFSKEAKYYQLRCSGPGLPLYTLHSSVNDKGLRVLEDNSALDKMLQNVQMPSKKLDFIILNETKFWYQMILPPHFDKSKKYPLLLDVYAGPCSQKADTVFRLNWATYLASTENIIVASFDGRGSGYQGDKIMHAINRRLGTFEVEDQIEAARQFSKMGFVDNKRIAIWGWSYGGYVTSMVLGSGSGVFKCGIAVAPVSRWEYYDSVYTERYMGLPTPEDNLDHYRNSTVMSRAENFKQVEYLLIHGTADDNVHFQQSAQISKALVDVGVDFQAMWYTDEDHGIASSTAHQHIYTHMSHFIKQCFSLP

A word on the pIC50: it is −log10 of the IC50, conventionally taken in molar units. A lower pIC50 goes with a large IC50. On to `N#C[C@@H]1CCCN1C(=O)[C@@H](N)CCC(=O)N1CCCC1`, for which the pIC50 in data set [1] is 8.15; in data set [2], less than 4.70; in data set [3], 4.96.

Consider `CC(C)(CC(=O)N1CCc2ccsc2C1)[C@H](N)C(=O)N1CCC[C@H]1C#N`, for which the negative logarithm of the IC50 (pIC50) in data set [1] was 7.60; in data set [2], less than 4.70; in data set [3], less than 4.70.

In data set [3], `N#C[C@@H]1CCCN1C(=O)[C@@H](N)CCC(=O)N1CCN(c2ccncc2)CC1` had a pIC50 of 6.33.

Consider `CCOC(=O)N1CCN(C(=O)CC[C@H](N)C(=O)N2CCC[C@H]2C#N)CC1`, for which the pIC50 in data set [1] was 7.51; in data set [2] it was less than 4.70; in data set [3], 5.51.

`N#C[C@@H]1CCCN1C(=O)CNC12CC3CC(CC(O)(C3)C1)C2` [VILDAGLIPTIN] showed a pIC50 in data set [3] of less than 4.70. For the same compound, the outcome in data set [4] was Active. Moreover, the inhibition in vivo at 3 mg/kg in data set [5] was greater than 80%; in data set [6], greater than 60%.

`COC[C@H]1CCCN1C(=O)CC[C@H](N)C(=O)N1CCC[C@H]1C#N`: the values for the negative logarithm of the IC50 (pIC50) in data set [1], in data set [2] and in data set [3] were 7.66, less than 4.70 and 4.68, respectively.

`N#C[C@@H]1CCCN1C(=O)[C@@H](N)CCC(=O)N1CCc2nc(-c3ccc(F)cc3)sc2C1` had a pIC50 in data set [3] of 5.64.

`CC(C)(CC(=O)N1CCn2c(nnc2C(F)(F)F)C1)[C@H](N)C(=O)N1CCC[C@H]1C#N`: the pIC50 in data set [1] was 7.92; in data set [2], less than 4.70; in data set [3], less than 4.70.

For `N#C[C@@H]1CCCN1C(=O)[C@@H](N)CCC(=O)Nc1ccccc1`, the pIC50 in data set [1] is 7.43.

`N#C[C@@H]1CCCN1C(=O)[C@@H](N)CCC(=O)N1CCN(C(=O)C(F)(F)F)CC1`: the pIC50 is 8.10 in data set [1], less than 4.70 in data set [2] and 4.72 in data set [3].

As to `N#C[C@@H]1CCCN1C(=O)[C@@H](N)CCC(=O)N1CCn2cnnc2C1`, the results for the pIC50 in data set [1], in data set [2] and in data set [3] were 8.15, less than 4.70 and less than 4.70, respectively.

On to `CC(C)(CC(=O)N1CCn2nc(C(F)(F)F)nc2C1)[C@H](N)C(=O)N1CCC[C@H]1C#N`, for which the pIC50 in data set [1] is 7.51; in data set [2], less than 4.70; in data set [3], less than 4.70.

As to `C[C@@H]1CCCN1C(=O)CC(C)(C)[C@H](N)C(=O)N1CCC[C@H]1C#N`, the figures for the pIC50 in data set [1], in data set [2] and in data set [3] were 7.89, less than 4.70 and less than 4.70, respectively.

`N#C[C@@H]1CCCN1C(=O)[C@@H](N)CCC(=O)N1CCc2ccsc2C1` gave a pIC50 in data set [3] of 5.12.

Regarding `N#C[C@@H]1CCCN1C(=O)[C@@H](N)CCC(=O)N1CCn2nc(C(F)(F)F)nc2C1`, the pIC50 was 8.05 in data set [1], less than 4.70 in data set [2] and less than 4.70 in data set [3].

The half-life is the time in which the quantity being followed falls by half. For `COC[C@@H]1CCCN1C(=O)CC(C)(C)[C@H](N)C(=O)N1CCC[C@H]1C#N.O=C(O)C(F)(F)F`, the pIC50 in data set [2] and in data set [3] was less than 4.70 throughout. Also, in data set [7], the half-life is greater than 168 h. Further, the result in data set [4] was Active. Besides, the inhibition in vivo at 3 mg/kg in data set [5] is greater than 80%; in data set [6], greater than 60%.

With `N#C[C@@H]1CCCN1C(=O)[C@@H](N)CCCC(=O)N1Cc2ccccc2C1`, in data set [3], the pIC50 is 7.27.

Turning to `C[C@H](CC(=O)N1CCn2c(nnc2C(F)(F)F)C1)[C@H](N)C(=O)N1CCC[C@H]1C#N`, the pIC50 was less than 4.70 in data set [2] and 5.15 in data set [3].

With `N[C@@H](CCC(=O)N1Cc2ccccc2C1)C(=O)N1CCSC1`, the pIC50 in data set [1] was 5.80; in data set [8], less than 4.70; in data set [2], less than 4.70; in data set [3], 4.92.

In turn, `N#C[C@@H]1CCCN1C(=O)[C@@H](N)CCC(=O)N1CCn2c(nnc2C(F)(F)F)C1` gave a pIC50 in data set [3] of less than 4.70.

In the case of `N#C[C@@H]1CCCN1C(=O)[C@@H](N)CCC(=O)N1CCCCC1`, the values for the pIC50 in data set [1], in data set [2] and in data set [3] were 7.82, less than 4.70 and less than 4.70, respectively.

As to `N#C[C@@H]1CCCN1C(=O)[C@@H](N)CCC(=O)N1CCn2cc(C(F)(F)F)nc2C1`, the pIC50 in data set [3] was 4.85.

Take `N#C[C@@H]1CCCN1C(=O)[C@@H](N)CCC(=O)NC1CCCC1`: the pIC50 was 7.96 in data set [1], less than 4.70 in data set [2] and less than 4.70 in data set [3].

Consider `CC(C)(CC(=O)N1Cc2ccccc2C1)[C@H](N)C(=O)N1CCC[C@H]1C#N`, for which the negative-log IC50 (pIC50) in data set [1] is 7.92; in data set [2], less than 4.70; in data set [3] it was less than 4.70.

With `COC[C@@H]1CCCN1C(=O)CC[C@H](N)C(=O)N1CCC[C@H]1C#N`, the pIC50 in data set [1] is 8.15; in data set [2], less than 4.70; in data set [3] it was 4.70.

Regarding `CC[C@H](CC(=O)N1CCn2c(nnc2C(F)(F)F)C1)[C@H](N)C(=O)N1CCC[C@H]1C#N`, the pIC50 in data set [1] was 7.51; in data set [2] it was less than 4.70; in data set [3], less than 4.70.

As to `COc1cc2c(cc1OC)C(C(C)C)N(C(=O)CC[C@H](N)C(=O)N1CCC[C@H]1C#N)CC2` (some centres undefined), the pIC50 in data set [3] was 5.21.

Consider `N#C[C@@H]1CCCN1C(=O)[C@@H](N)CC(=O)N1Cc2ccccc2C1`, for which the pIC50 in data set [2] and in data set [3] was less than 4.70 in each case.

In the case of `CC(C)(CC(=O)N1CCc2ccccc2C1)[C@H](N)C(=O)N1CCC[C@H]1C#N`, the results for the pIC50 in data set [1], in data set [2] and in data set [3] were 7.80, less than 4.70 and less than 4.70, respectively.

Regarding `N#C[C@@H]1CCCN1C(=O)[C@@H](N)CCC(=O)N1Cc2ccccc2C1`, the pIC50 in data set [3] is 5.92.

For `N#C[C@@H]1CCCN1C(=O)[C@@H](N)CCC(=O)N1CCc2ccccc2C1`, the pIC50 in data set [3] was 5.06.

Regarding `N#C[C@@H]1CCCN1C(=O)[C@@H](N)CCC(=O)N1CCSC1`, the pIC50 in data set [1] is 8.00; in data set [2], less than 4.70; in data set [3] it was 5.08.

As for `N#C[C@@H]1CCCN1C(=O)[C@@H](N)CCC(=O)N1CCOCC1`, the pIC50 in data set [1] was 7.77; in data set [2], less than 4.70; in data set [3], less than 4.70.

As to `N#CC1CCCN1C(=O)[C@@H](N)CCC(=O)N1Cc2ccccc2C1` (single isomer, unassigned), the pIC50 in data set [3] is 5.92.

With `N[C@@H](CC(=O)N1CCn2c(nnc2C(F)(F)F)C1)Cc1cc(F)c(F)cc1F` [SITAGLIPTIN], the pIC50 in data set [3] was less than 4.70.
